From PubChem
The list is a sample of the results.
PGC1a acetyl up = compounds raising PGC1a acetylation signal, primary screen, PGC1a modulator project, cell-based, U2OS, AlphaScreen, signal-increasing mode; overnight; AID 651723, 2012; 350,000 tested, 0.21% active; activation, % at 15.6 µM;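 active = every replicate reaching activation of at least 50%, whatever the mean replicate activation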;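 also: hits raise the AlphaScreen acetylation signal above neutral controls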
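System: flag-PGC1a/GCN5 U2OS cells / Input: 7000 cells/well / Compound: single test concentration per compound / Incubation: overnight compound treatment, 37 °C / Technique: AlphaScreen on lysates with anti-acetyl-lysine antibody, acceptor and donor beads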
* = called active by the depositor.

SMILES | PGC1a acetyl up
CC(=O)c1cccc(NC(=O)Nc2cccnc2)c1 | -50
C[C@@H]1CN([C@@H](C)CO)C(=O)c2cc(NC(=O)CCCN(C)C)ccc2O[C@@H](C)CCCCO[C@@H]1CN(C)Cc1ccc(C(F)(F)F)cc1 | -110
COc1ccc(Nc2nc(N)c(C(=O)c3ccc(OC)cc3)s2)cc1 | 83*
CCOc1c(Br)cc(/C=C2/SC(=O)N(CC(=O)N3CCCC3)C2=O)cc1OC | 96*
Cc1ccccc1NC1=C/C(=N\S(=O)(=O)c2cccs2)c2ccccc2C1=O | -88
O=C(N/N=C/C(Br)=C/c1ccccc1)c1n[nH]c2c1CCC2 | 72*
Nc1nc(F)nc2c1ncn2[C@@H]1O[C@H](CO)[C@@H](O)[C@H]1O | -83
Cn1ccc2cc(OCc3ccccc3)ccc21 | 54*
O=S(=O)(c1ccc2[nH]ccc2c1)N1CCCCCC1 | -68
O=C(C[C@@H]1CC[C@@H](NC(=O)C2CCC2)[C@H](CO)O1)NCC1CC1 | -56
O=[N+]([O-])c1ccc(N2CCN(C(=S)NCc3ccc(Cl)cc3)CC2)cc1 | 81*
COc1ccccc1C1c2ccc3ccccc3c2Oc2ncn(CCN(C)C)c(=N)c21 (configuration not stated) | 58*
CO[C@H]1CN(C)C(=O)c2cc(NS(C)(=O)=O)ccc2OC[C@H](C)N(C(=O)NC(C)C)C[C@@H]1C | -49
OCc1ccc2c(c1)c(-c1ccc3c(c1)OCCO3)c(-c1ccccc1)n2-c1ccccc1 | 178*
CN(CCc1ccccc1)C(=O)c1ccc(NC(=O)Cc2ccc(NC(=O)C3CCN(C(=O)C4CCCCC4)CC3)cc2)cc1 | -42
CC(C)C(=O)Nc1cccc(NC(=S)NC(=O)c2ccc([N+](=O)[O-])cc2)c1 | -48
COc1cccc(/C=N/NC(=O)c2ccc(-n3cnnn3)cc2)c1 | 84*
COc1ccc(NC(=O)N[C@@H]2CC[C@H](CCn3cc(-c4ccccc4F)nn3)O[C@@H]2CO)cc1 | -48
O=C(c1ccc(N2CCCC2=O)cc1)N1CCCCCC1 | -42
N#Cc1sc2nccc(Nc3ccccc3)c2c1N | -43
CC1CC(C)CN(S(=O)(=O)c2ccc(C(=O)NCCCn3ccnc3)cc2)C1 (configuration not stated) | 580*
O=C(COc1ccccc1Cl)Nc1ccc(Cl)cn1 | 98*
O=C(c1cc(Cl)ccc1Cl)N1CCc2ccccc21 | -43
COc1cc(-c2nnn(CC#N)n2)ccc1OCc1ccccc1 | 212*
CCOC(=O)N(O)c1ccc(C=Cc2ccccc2)cc1 | -49
SMILES | PGC1a acetyl up
C=CCn1c(SCC(=O)NC(=O)NCc2ccco2)nc2sc(CC)cc2c1=O | 57*
Cc1nnnn1/C(=C\c1ccccc1)C(=O)OCC(=O)Nc1cccc(S(=O)(=O)N(C)C)c1 | 96*
Cc1noc(C)c1NC(=O)Nc1ccc2c(c1)C(=O)N([C@@H](C)CO)C[C@@H](C)[C@@H](CN(C)CC1CCCCC1)OCCCC[C@H](C)O2 | -55
O=C1CC(Sc2nnc(-c3ccccc3O)o2)C(=O)N1c1ccccc1 (configuration not stated) | 86*
O=C(c1ccc2ccccc2c1)N1CCCC1 | -46
CCOC(=O)C1=C(CS(=O)(=O)c2ccccc2)NC(=O)NC1c1ccc(O)c(OC)c1 (configuration not stated) | -52
OCC1OC(Oc2c(Br)cc(Br)cc2Br)C(O)C(O)C1O (configuration not stated) | -63
COc1ccc(NC(=O)Nc2ccc3c(c2)C(=O)N([C@H](C)CO)C[C@H](C)[C@@H](CN(C)S(=O)(=O)c2ccc(Cl)cc2)O3)cc1 | -40
C[C@@H](C(=O)Nc1cc(C(F)(F)F)ccc1N1CCOCC1)N1C(=O)C2CC=CCC2C1=O (some centres not stated) | -41
Cc1noc(C)c1NC(=O)N(C)C[C@@H]1OCCCC[C@@H](C)Oc2ccc(N(C)C)cc2C(=O)N([C@@H](C)CO)C[C@H]1C | -59
CCCCS(=O)(=O)/C=C\C=C/S(=O)(=O)CCCC | -97
Cc1noc(C)c1S(=O)(=O)Nc1ccc2c(c1)C(=O)N([C@H](C)CO)C[C@@H](C)[C@@H](CN(C)S(=O)(=O)c1cccs1)OCCCC[C@H](C)O2 | -51
CN(C)c1ccc(C(=O)NC2(N3CCC3=O)CCCC2)cc1 | -50
CCC1NC(=S)N(C2CCCCC2)C1=O (configuration not stated) | -55
CCSc1ccccc1C(=O)NCCCn1ccnc1 | -95
C[C@@H]1CN([C@@H](C)CO)C(=O)c2cc(NS(=O)(=O)c3ccc(F)cc3)ccc2O[C@@H]1CN(C)S(=O)(=O)c1ccc(Cl)cc1 | -43
CCOc1cc(/C=C2\CN(C)C/C(=C\c3ccc(O)c(OCC)c3)C2=O)ccc1O | -53
OC(c1cc(C(F)(F)F)nc2c(C(F)(F)F)cccc12)C1CCCCN1 (configuration not stated) | 78*
CCN(CC)S(=O)(=O)c1cccc(-c2nnc(SCc3ncc(-c4ccccc4)o3)n2C)c1 | -43
CO[C@@H]1CN(C)C(=O)c2ccc(NC(C)=O)cc2OC[C@@H](C)N(C(=O)Cc2cccnc2)C[C@@H]1C | -47
C[C@@H]1CCCCO[C@H](CN(C)Cc2ccc3c(c2)OCO3)[C@@H](C)CN([C@@H](C)CO)C(=O)c2cc(NC(=O)Nc3ccc(C(F)(F)F)cc3)ccc2O1 | -53
COC(=O)C1=CN(Cc2ccc(OC)c(OC)c2)C=C(C(=O)OC)C1c1cccc(O)c1 | -74
COc1ccc(NC(=O)CSC2CC(=O)N(c3ccc4c(c3)OCCO4)C2=O)cc1 (configuration not stated) | 55*
CCSC1=N/C(=C\c2ccccc2)C(=O)N1c1ccc(OC)cc1 | -51
C[C@@H]1CN([C@@H](C)CO)C(=O)c2cccc(NC(=O)c3ccc(-c4nccs4)cc3)c2O[C@@H]1CN(C)C(=O)Nc1ccc(C(F)(F)F)cc1 | -55
SMILES | PGC1a acetyl up
C[C@@H]1CN([C@@H](C)CO)C(=O)CCCn2nncc2CO[C@@H]1CN(C)C(=O)NC1CCCCC1 | -51
CCOC(=O)Cn1cc(/C=C(/C#N)C(=O)NC(C)C)c2ccccc21 | -49
O=C(N/N=C/C(Br)=C\c1ccccc1)c1n[nH]c2c1CCC2 | 91*
COc1ccc(-c2[nH]ncc2CN(C)C(C)c2ccon2)cc1F (configuration not stated) | -80
COc1cccc(C2c3[nH]c4ccccc4c3CCN2Cc2cnc(C)s2)c1OC (configuration not stated) | 70*
COc1cc(CCC(=O)Nc2cc(C)cc(C)c2)cc(OC)c1OC | -45
CC(=O)ON=C1C=CC(=C(C#N)c2ccccc2)C=C1 | -41
Cc1ccc(-c2cc(C(=O)NCC3CCCO3)c3ccccc3n2)cc1C (configuration not stated) | -46
Nc1cc(N)nc(SCC(=O)Nc2ccccc2N2CCOCC2)n1 | -41
CC(C)Oc1ccc2nnnn2n1 | -49
C#CC(=O)N(c1ccc(OC)cc1OC)C(C(=O)NC1CCCC1)c1cccs1 (configuration not stated) | -95
OC[C@@H]1[C@H](c2ccc(C#CC3CCCC3)cc2)[C@H]2CN(CCC(F)(F)F)CCCCN12 | -81
CCCNC(=O)c1nnsc1S(=O)(=O)c1ccc(Cl)cc1 | 82*
OC[C@H]1[C@@H](c2ccc(C#CC3CCCC3)cc2)[C@@H]2CN(CCC(F)(F)F)CCCCN12 | 60*
CCCOc1ccc2c(c1)C(=NN=C(N)N)c1cc(OCCC)ccc1-2 | 75*
